Data taken from ChEMBL document CHEMBL5712087, “Targeting bromodomain-containing protein 4 (BRD4) inhibits MYC expression in colorectal cancer cells” (Neoplasia, 2019).
Activity calls are given as the source filed them. The rule behind the calls is not given here.

How the values were obtained:
[1] = target: T1, Protein cereblon/Bromodomain-containing protein 4 (Homo sapiens) (UniProt O60885+Q96SW2); experiment: PROTAC activity at BRD4/Cereblon in human LS174T cells assessed as BRD4 protein degradation at 100 to 500 nM pretreated with proteasome inhibitor MG132 for 4 hrs by Western blot analysis; type: cell-based; settings: dose 100-500 nM
Procedure, shortened: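 LS174t cells pre-incubated 4 h with proteasome inhibitor MG132 (10 mM DMSO stock) before PROTAC exposure. BRD4 read by immunoblot: 15 µg lysate, 10% SDS-PAGE, anti-BRD4 1:1,000 overnight at 4 °C, GAPDH/β-actin loading control.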

LS174T [2] = experiment: Inhibition of colony formation in human LS174T cells for 3 days by crystal violet staining analysis; type: functional, cell-based; settings: time 3.0 day
Procedure, shortened: (§1)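 Cells (1-2x10^3) were plated in six-well plates and, after 48 h, exposed to the PROTAC at the stated concentrations for 3–5 days. Plates were then methanol-fixed and stained with crystal violet. Culture was at 37 °C, 5% CO2, with 10% FCS. Media were RPMI 1640 (Caco2, COLO320, DLD1, LS174t), McCoy's (HCT116, HT29) or DMEM/HamsF12 (SW480). Experiments were done ≥3 times.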

[3] = target: T1, Protein cereblon/Bromodomain-containing protein 4 (Homo sapiens); experiment: PROTAC activity at BRD4/Cereblon in human HCT116 p53+/+ cells assessed as decrease in BRD4 protein degradation at 5 to 10 uM for 24 hrs by Western blot analysis; type: cell-based; settings: HCT-116, dose 5-10 µM
Procedure, shortened: (§2)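 Eight CRC lines exposed 24 h to PROTAC at 5 or 10 µM (stocks 2 mM in DMSO, diluted in PBS or medium). Lysis in RIPA with protease/phosphatase inhibitors and 2.5 mmol/l DTT; 15 µg protein on 10% SDS-PAGE, semi-dry transfer to nitrocellulose. Anti-BRD4 or anti-MYC at 1:1,000 overnight at 4 °C; GAPDH or β-actin loading control; chemiluminescence.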

[4] = target: T1, Protein cereblon/Bromodomain-containing protein 4 (Homo sapiens); experiment: PROTAC activity at BRD4/Cereblon in human LS174T cells assessed as decrease in BRD4 protein degradation at 5 to 10 uM for 24 hrs by Western blot analysis; type: cell-based; settings: dose 5-10 µM; procedure, shortened: as §2
[5] = target: T1, Protein cereblon/Bromodomain-containing protein 4 (Homo sapiens); experiment: PROTAC activity at BRD4/Cereblon in human COLO 320 cells assessed as decrease in MYC protein expression at 5 to 10 uM for 24 hrs by Western blot analysis; type: cell-based; settings: dose 5-10 µM; procedure, shortened: as §2
Caco-2 = experiment: Inhibition of colony formation in human Caco-2 cells at 5 to 10 uM by crystal violet staining analysis; type: functional, cell-based; settings: dose 5-10 µM; procedure, shortened: as §1
COLO 320 = experiment: Inhibition of colony formation in human COLO 320 cells at 5 to 10 uM by crystal violet staining analysis; type: functional, cell-based; settings: dose 5-10 µM; procedure, shortened: as §1
DLD-1 = experiment: Inhibition of colony formation in human DLD-1 cells at 5 to 10 uM by crystal violet staining analysis; type: functional, cell-based; settings: dose 5-10 µM; procedure, shortened: as §1
HCT-116 [6] = experiment: Inhibition of colony formation in human HCT-116 p53+/+ cells at 5 to 10 uM by crystal violet staining analysis; type: functional, cell-based; settings: dose 5-10 µM; procedure, shortened: as §1
HCT-116 [7] = experiment: Inhibition of colony formation in human HCT-116 p53-/- cells at 5 to 10 uM by crystal violet staining analysis; type: functional, cell-based; settings: dose 5-10 µM; procedure, shortened: as §1
LS174T [8] = experiment: Inhibition of colony formation in human LS174T cells at 5 to 10 uM by crystal violet staining analysis; type: functional, cell-based; settings: dose 5-10 µM; procedure, shortened: as §1
SW480 = experiment: Inhibition of colony formation in human SW480 cells at 5 to 10 uM by crystal violet staining analysis; type: functional, cell-based; settings: dose 5-10 µM; procedure, shortened: as §1
HT-29 = experiment: Inhibition of colony formation in human HT-29 cells at 5 to 10 uM by crystal violet staining analysis; type: functional, cell-based; settings: dose 5-10 µM; procedure, shortened: as §1
[9] = target: T1, Protein cereblon/Bromodomain-containing protein 4 (Homo sapiens); experiment: PROTAC activity at BRD4/Cereblon in human LS174T-dbet1 resistant cells assessed as BRD4 protein degradation at 500 to 1000 nM for 24 hrs by Western blot analysis; type: cell-based; settings: dose 500-1000 nM
[10] = target: T1, Protein cereblon/Bromodomain-containing protein 4 (Homo sapiens); experiment: PROTAC activity at BRD4/Cereblon in human LS174T-dbet1 resistant cells assessed as MYC protein expression at 500 to 1000 nM for 24 hrs by Western blot analysis; type: cell-based; settings: dose 500-1000 nM
[11] = target: T2, von Hippel-Lindau disease tumor suppressor/Bromodomain-containing protein 4 (Homo sapiens) (UniProt O60885+P40337); experiment: PROTAC activity at BRD4/VHL E3 ligase in human LS174T cells assessed as BRD4 protein degradation at 250 nM for 2 hrs and measured 22 hrs after washout by Western blot analysis; type: cell-based
Procedure, shortened: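 LS174t cells were exposed to PROTAC for 2 h. For washout, the PROTAC was removed by changing the culture medium and cells were harvested 22 h later. BRD4 was assessed by western blot (15 µg lysate, 10% SDS-PAGE, chemiluminescence), normalised against GAPDH/β-actin.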

[12] = target: T2, von Hippel-Lindau disease tumor suppressor/Bromodomain-containing protein 4 (Homo sapiens); experiment: PROTAC activity at BRD4/VHL E3 ligase in human LS174T cells assessed as decrease in MYC mRNA level at 100 to 1000 nM for 24 hrs by RT-qPCR analysis; type: cell-based; settings: dose 100-1000 nM
Procedure, shortened: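 LS174t cells were treated for 24 h, then total RNA was Trizol-extracted from 10^6 cells and integrity-checked. 0.7 µg RNA was reverse transcribed and SYBR-type qPCR run for 40 cycles (95 °C 15 s, 60 °C 60 s), with melt-curve control. MYC or BRD4 mRNA was normalised to PPIA and ACTB by the ΔΔCq method. Experiments were run at least three times; mean ± SD.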

[13] = target: T2, von Hippel-Lindau disease tumor suppressor/Bromodomain-containing protein 4 (Homo sapiens); experiment: PROTAC activity at BRD4/VHL E3 ligase in human fibroblast cells assessed as effect on MYC protein expression at 100 to 250 nM for 24 hrs by Western blot analysis; type: cell-based; settings: dose 100-250 nM
Procedure, shortened: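 Normal human dermal fibroblasts in 10% FCS medium were treated with 100 or 250 nM PROTAC. BRD4 and MYC protein were assessed by western blot (15 µg RIPA lysate, 10% SDS-PAGE, primary 1:1,000 overnight at 4 °C), with GAPDH/β-actin as loading control.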

[14] = target: T2, von Hippel-Lindau disease tumor suppressor/Bromodomain-containing protein 4 (Homo sapiens); experiment: PROTAC activity at BRD4/VHL E3 ligase in human COLO 320 cells assessed as decrease in BRD4 protein degradation at 5 to 10 uM for 24 hrs by Western blot analysis; type: cell-based; settings: dose 5-10 µM; procedure, shortened: as §2
[15] = target: T2, von Hippel-Lindau disease tumor suppressor/Bromodomain-containing protein 4 (Homo sapiens); experiment: PROTAC activity at BRD4/VHL E3 ligase in human DLD-1 cells assessed as decrease in BRD4 protein degradation at 5 to 10 uM for 24 hrs by Western blot analysis; type: cell-based; settings: dose 5-10 µM; procedure, shortened: as §2
[16] = target: T2, von Hippel-Lindau disease tumor suppressor/Bromodomain-containing protein 4 (Homo sapiens); experiment: PROTAC activity at BRD4/VHL E3 ligase in human HCT116 p53-/- cells assessed as decrease in BRD4 protein degradation at 5 to 10 uM for 24 hrs by Western blot analysis; type: cell-based; settings: HCT-116, dose 5-10 µM; procedure, shortened: as §2
[17] = target: T2, von Hippel-Lindau disease tumor suppressor/Bromodomain-containing protein 4 (Homo sapiens); experiment: PROTAC activity at BRD4/VHL E3 ligase in human LS174T cells assessed as decrease in BRD4 protein degradation at 5 to 10 uM for 24 hrs by Western blot analysis; type: cell-based; settings: dose 5-10 µM
Procedure, shortened: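 Eight CRC lines, including LS174t (RPMI 1640) and SW480 (DMEM/HamsF12), all with 10% FCS, were treated with PROTAC at 5 and 10 µM. BRD4 and MYC proteins were detected by immunoblot (RIPA lysate, 15 µg, 10% gel, primary 1:1,000 overnight at 4 °C), with GAPDH/β-actin as loading control.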

T2 sequence (P40337 whole entry, looked up, other chains not shown): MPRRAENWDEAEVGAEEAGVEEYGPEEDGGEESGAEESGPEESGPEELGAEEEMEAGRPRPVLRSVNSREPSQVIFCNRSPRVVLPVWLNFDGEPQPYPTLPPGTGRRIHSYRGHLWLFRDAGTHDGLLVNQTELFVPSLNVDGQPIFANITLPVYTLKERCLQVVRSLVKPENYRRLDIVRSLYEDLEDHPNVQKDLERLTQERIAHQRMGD
T1 sequence (Q96SW2 whole entry, looked up, other chains not shown): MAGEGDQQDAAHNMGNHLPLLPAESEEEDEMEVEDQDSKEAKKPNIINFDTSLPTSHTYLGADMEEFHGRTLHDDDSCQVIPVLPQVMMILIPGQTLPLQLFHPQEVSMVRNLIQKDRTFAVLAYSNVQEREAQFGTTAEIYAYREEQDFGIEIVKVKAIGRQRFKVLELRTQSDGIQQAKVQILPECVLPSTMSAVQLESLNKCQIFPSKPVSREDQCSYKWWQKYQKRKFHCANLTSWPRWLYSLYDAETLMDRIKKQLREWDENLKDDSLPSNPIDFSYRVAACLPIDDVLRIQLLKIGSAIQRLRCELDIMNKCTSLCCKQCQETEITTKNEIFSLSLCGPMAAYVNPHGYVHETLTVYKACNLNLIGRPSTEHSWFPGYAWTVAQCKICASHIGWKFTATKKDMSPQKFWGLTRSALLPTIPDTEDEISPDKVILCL

Row | Structure (SMILES) | inhibition (LS174T [2]) | inhibition (Caco-2) | inhibition (COLO 320) | inhibition (DLD-1) | inhibition (HCT-116 [6]) | inhibition (HCT-116 [7]) | inhibition (LS174T [8]) | inhibition (SW480) | inhibition (HT-29) | also measured
1 | Cc1sc2c(c1C)C(c1ccc(Cl)cc1)=N[C@@H](CC(=O)NCCCCNC(=O)COc1cccc3c1C(=O)N(C1CCC(=O)NC1=O)C3=O)c1nnc(C)n1-2 (stereo partly specified) | Dose-Dependent Effect | Active | Active | Active | Active | Active | Active | Active | Active | Activity [1]: inactive; Activity [3]: Active; Activity [4]: Active; Activity [5]: Active; Activity [9]: inactive; Activity [10]: inactive
2 | Cc1ncsc1-c1ccc(CNC(=O)[C@@H]2C[C@@H](O)CN2C(=O)[C@@H](NC(=O)COCCOCCOCCNC(=O)C[C@@H]2N=C(c3ccc(Cl)cc3)c3c(sc(C)c3C)-n3c(C)nnc32)C(C)(C)C)cc1 | Dose-Dependent Effect | Active | Active | Active | Active | Active | Active | Active | Active | Activity [11]: inactive; Activity [12]: Active; Activity [13]: inactive; Activity [14]: Active; Activity [15]: inactive; Activity [16]: Active; Activity [17]: Active
